Measurements taken from ChEMBL document CHEMBL5674869, “The Histone Methyltransferase Inhibitor A-366 Uncovers a Role for G9a/GLP in the Epigenetics of Leukemia” (PLoS One, 2015).
Active and inactive are the calls of the source. The calls are words filed in the database; no cut-off is given here.

Tests used:
MOLT-16 [1] = experiment: Antiproliferative activity against human MOLT-16 cells at EC50 after 5 days by Cell-Titer-Glo assay; format: functional, cell-based; conditions: time 5.0 day
Summary of the method: (§1)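 ATCC tumor lines were grown in their recommended media with 10% FBS and STR-authenticated. Cells were exposed to compound for the stated number of days. Viable cells were read by CellTiter-Glo endpoint. Inhibition was the ratio of treated to untreated wells, with cell-free wells set as 100% inhibition. The EC50 was taken from the dose response.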

[2] = biological target: T1, Histone-lysine N-methyltransferase EHMT2 (Homo sapiens) (UniProt Q96KQ7); experiment: Inhibition of G9a in human MOLT-16 cells assessed as decrease in […] levels after 72 hrs by Western blot analysis; format: cell-based
T1 sequence (whole entry): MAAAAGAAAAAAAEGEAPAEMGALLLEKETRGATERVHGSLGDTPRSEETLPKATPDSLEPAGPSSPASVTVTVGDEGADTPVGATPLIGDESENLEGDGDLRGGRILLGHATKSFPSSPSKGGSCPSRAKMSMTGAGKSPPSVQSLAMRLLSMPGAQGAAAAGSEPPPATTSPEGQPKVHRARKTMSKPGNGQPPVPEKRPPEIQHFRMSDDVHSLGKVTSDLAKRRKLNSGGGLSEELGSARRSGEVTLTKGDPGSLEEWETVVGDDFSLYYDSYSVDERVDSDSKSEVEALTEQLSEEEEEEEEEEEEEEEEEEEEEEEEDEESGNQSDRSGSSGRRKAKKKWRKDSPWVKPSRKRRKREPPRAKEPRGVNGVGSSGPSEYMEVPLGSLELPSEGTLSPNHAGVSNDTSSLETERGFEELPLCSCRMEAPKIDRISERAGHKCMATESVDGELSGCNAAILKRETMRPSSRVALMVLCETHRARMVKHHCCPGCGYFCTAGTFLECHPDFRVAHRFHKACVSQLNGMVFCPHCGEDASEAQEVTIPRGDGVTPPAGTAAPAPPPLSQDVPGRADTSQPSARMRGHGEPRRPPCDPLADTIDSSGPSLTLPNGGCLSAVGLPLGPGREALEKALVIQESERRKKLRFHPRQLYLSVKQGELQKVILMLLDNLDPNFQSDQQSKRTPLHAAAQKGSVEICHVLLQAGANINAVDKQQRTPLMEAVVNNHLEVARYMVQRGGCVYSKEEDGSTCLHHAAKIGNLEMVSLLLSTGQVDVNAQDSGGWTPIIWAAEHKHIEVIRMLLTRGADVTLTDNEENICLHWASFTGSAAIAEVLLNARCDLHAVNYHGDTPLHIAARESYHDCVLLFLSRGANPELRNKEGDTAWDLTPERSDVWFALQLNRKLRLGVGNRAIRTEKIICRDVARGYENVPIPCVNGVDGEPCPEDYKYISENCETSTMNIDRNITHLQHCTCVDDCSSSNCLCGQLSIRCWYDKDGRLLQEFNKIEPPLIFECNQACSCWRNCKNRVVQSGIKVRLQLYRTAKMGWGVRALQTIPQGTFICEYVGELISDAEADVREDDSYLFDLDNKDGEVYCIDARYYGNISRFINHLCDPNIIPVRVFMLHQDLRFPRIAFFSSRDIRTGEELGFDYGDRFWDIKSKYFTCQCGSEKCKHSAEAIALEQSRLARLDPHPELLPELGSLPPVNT
Summary of the method: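 MOLT-16 T-ALL cells treated 3 days with compound over a concentration range and lysed. Lysates normalized and immunoblotted for H3K9me2, total H3 and G9a.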

MOLT-16 [3] = experiment: Antiproliferative against human MOLT-16 cells after 5 days by Cell-Titer Glo assay; format: functional, cell-based; conditions: MOLT-16, 120 h; summary of the method: as §1
OPM-2 = experiment: Antiproliferative against human OPM-2 cells after 5 days by Cell-Titer Glo assay; format: functional, cell-based; conditions: OPM-2, 120 h; summary of the method: as §1
L-363 = experiment: Antiproliferative against human L-363 cells after 5 days by Cell-Titer Glo assay; format: functional, cell-based; conditions: L-363, 120 h; summary of the method: as §1
KMS-12-BM = experiment: Antiproliferative against human KMS-12-BM cells after 5 days by Cell-Titer Glo assay; format: functional, cell-based; conditions: 120 h; summary of the method: as §1
KMS-11 = experiment: Antiproliferative against human KMS-11 cells after 5 days by Cell-Titer Glo assay; format: functional, cell-based; conditions: KMS-11, 120 h; summary of the method: as §1
Kasumi 1 = experiment: Antiproliferative against human Kasumi-1 cells after 5 days by Cell-Titer Glo assay; format: functional, cell-based; conditions: Kasumi 1, 120 h; summary of the method: as §1
NCI-H929 = experiment: Antiproliferative against human NCI-H929 cells after 5 days by Cell-Titer Glo assay; format: functional, cell-based; conditions: NCI-H929, 120 h; summary of the method: as §1
MV4-11 = experiment: Antiproliferative against human MV4-11 cells after 5 days by Cell-Titer Glo assay; format: functional, cell-based; conditions: MV4-11, 120 h; summary of the method: as §1
HT-1080 = experiment: Antiproliferative against human HT-1080 cells after 5 days by Cell-Titer Glo assay; format: functional, cell-based; conditions: HT-1080, 120 h; summary of the method: as §1
DU-145 = experiment: Antiproliferative against human DU-145 cells after 5 days by Cell-Titer Glo assay; format: functional, cell-based; conditions: DU-145, 120 h; summary of the method: as §1
LNCaP = experiment: Antiproliferative against human LNCaP cells after 5 days by Cell-Titer Glo assay; format: functional, cell-based; conditions: 120 h; summary of the method: as §1
NCI-H1975 = experiment: Antiproliferative against human NCI-H1975 cells after 5 days by Cell-Titer Glo assay; format: functional, cell-based; conditions: NCI-H1975, 120 h; summary of the method: as §1
Calu-1 = experiment: Antiproliferative against human Calu-1 cells after 5 days by Cell-Titer Glo assay; format: functional, cell-based; conditions: Calu-1, 120 h; summary of the method: as §1
Calu-6 = experiment: Antiproliferative against human Calu-6 cells after 5 days by Cell-Titer Glo assay; format: functional, cell-based; conditions: Calu-6, 120 h; summary of the method: as §1
NCI-H358 = experiment: Antiproliferative against human NCI-H358 cells after 5 days by Cell-Titer Glo assay; format: functional, cell-based; conditions: NCI-H358, 120 h; summary of the method: as §1
NCI-H441 = experiment: Antiproliferative against human NCI-H441 cells after 5 days by Cell-Titer Glo assay; format: functional, cell-based; conditions: NCI-H441, 120 h; summary of the method: as §1
NCI-H522 = experiment: Antiproliferative against human NCI-H522 cells after 5 days by Cell-Titer Glo assay; format: functional, cell-based; conditions: NCI-H522, 120 h; summary of the method: as §1
NCI-H661 = experiment: Antiproliferative against human NCI-H661 cells after 5 days by Cell-Titer Glo assay; format: functional, cell-based; conditions: NCI-H661, 120 h; summary of the method: as §1
PA-1 = experiment: Antiproliferative against human PA-1 cells after 7 days by Cell-Titer Glo assay; format: functional, cell-based; conditions: PA-1, 168 h; summary of the method: as §1
SK-N-MC = experiment: Antiproliferative against human SK-N-MC cells after 7 days by Cell-Titer Glo assay; format: functional, cell-based; conditions: 168 h; summary of the method: as §1
ZR-75-30 = experiment: Antiproliferative against human ZR-75-30 cells after 7 days by Cell-Titer Glo assay; format: functional, cell-based; conditions: ZR-75-30, 168 h; summary of the method: as §1
U2OS = experiment: Antiproliferative against human U2OS cells after 7 days by Cell-Titer Glo assay; format: functional, cell-based; conditions: 168 h; summary of the method: as §1
[4] = Antiproliferative against human TC71 cells after 7 days by Cell-Titer Glo assay; format: functional, cell-based; conditions: TC-71, 168 h; summary of the method: as §1
IMR-32 = experiment: Antiproliferative against human IMR-32 cells after 7 days by Cell-Titer Glo assay; format: functional, cell-based; conditions: IMR-32, 168 h; summary of the method: as §1
[5] = Antiproliferative against human tsA201 cells after 7 days by Cell-Titer Glo assay; format: functional, cell-based; conditions: tsA201, 168 h; summary of the method: as §1

SMILES	Activity (MOLT-16 [1])	inhibition [2]	EC50 (MOLT-16 [3]) [µM]	EC50 (OPM-2) [µM]	EC50 (L-363) [µM]	EC50 (KMS-12-BM) [µM]	EC50 (KMS-11) [µM]	EC50 (Kasumi 1) [µM]	EC50 (NCI-H929) [µM]	EC50 (MV4-11) [µM]	EC50 (HT-1080) [µM]	EC50 (DU-145) [µM]	EC50 (LNCaP) [µM]	EC50 (NCI-H1975) [µM]	EC50 (Calu-1) [µM]	EC50 (Calu-6) [µM]	EC50 (NCI-H358) [µM]	EC50 (NCI-H441) [µM]	EC50 (NCI-H522) [µM]	EC50 (NCI-H661) [µM]	also measured
COc1cc2c(cc1OCCCN1CCCC1)N=C(N)C21CCC1	inactive	Active	> 10	> 10	> 10	> 10	> 10	> 10	> 10	> 10	> 10	> 10	> 10	> 10	> 10	> 10	> 10	> 10	> 10	> 10	EC50 (PA-1): > 10 µM; EC50 (SK-N-MC): > 10 µM; EC50 (ZR-75-30): > 10 µM; EC50 (U2OS): > 10 µM; EC50 [4]: > 10 µM; EC50 (IMR-32): > 10 µM; EC50 [5]: > 10 µM
COc1cc2c(NC3CCN(C(C)C)CC3)nc(C3CCCCC3)nc2cc1OCCCN1CCCC1	Active	Active	0.2	5.6	3.9	4.4	4	1.1	4.6	1.7	0.5	0.7	0.3	> 10	1.3	1.5	4.3	8.7	1.5	4.9	EC50 (PA-1): 0.2 µM; EC50 (SK-N-MC): 0.2 µM; EC50 (ZR-75-30): 1.2 µM; EC50 (U2OS): 0.5 µM; EC50 [4]: 0.6 µM; EC50 (IMR-32): > 10 µM; EC50 [5]: > 10 µM
